Values after ≈ are worked out from the molar mass of the structure shown.
What was measured:
[1] = tested on: Rattus norvegicus; experiment: Inhibition of LPS-induced TNFalpha production in Lewis rat at 0.01 mg/kg, po administered 60 mins prior to LPS challenge measured after 90 mins by ELISA
[2] = Half life in Sprague-Dawley rat at 2 mg/kg, iv; format: ADME, organism-based; parameters: dose 2 mg/kg, route intravenous; conditions: in vivo
Summary of the method: (§1)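 Male Sprague–Dawley rats given 2.0 mg/kg iv (in DMSO) or 2.0 mg/kg po. Values are the mean of three rats. Reported parameters are CL, Vdss, t1/2, AUC(0-inf) and oral F.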

[3] = tested on: Rattus norvegicus; experiment: Inhibition of LPS-induced TNFalpha production in po dosed Lewis rat administered 60 mins prior to LPS challenge measured after 90 mins by ELISA
[4] = AUC (0 to infinity) in Sprague-Dawley rat at 2 mg/kg, po; format: ADME, organism-based; parameters: time infinity, dose 2 mg/kg, route oral; conditions: plasma
Summary of the method: as §1

[5] = target: Cytochrome P450 2D6 (Homo sapiens, UniProt P10635); experiment: Inhibition of CYP2D6; format: ADME
[6] = Solubility in simulated intestinal fluid; format: physicochemical
[7] = tested on: Rattus norvegicus; experiment: Inhibition of LPS-induced TNFalpha production in Lewis rat at 0.1 mg/kg, po administered 60 mins prior to LPS challenge measured after 90 mins by ELISA
[8] = Protein binding in rat plasma by ultrafiltration method; conditions: read-out: PPB (converted)
[9] = target: Cytochrome P450 2C19 (Homo sapiens, UniProt P33261); experiment: Inhibition of CYP2C19; format: ADME
[10] = Volume of distribution at steady state in Sprague-Dawley rat at 2 mg/kg, iv; format: ADME, organism-based; parameters: dose 2 mg/kg, route intravenous; conditions: in vivo, read-out: Vdss
Summary of the method: as §1

[11] = tested on: THP-1; experiment: Inhibition of LPS-induced TNFalpha release in human THP1 cells after 3 hrs; format: functional, cell-based; conditions: THP-1, 3 h
Summary of the method: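 THP1 cell line challenged with LPS, with TNFα secretion as read-out. IC50 is the mean of at least three independent dose–response curves, or of two where flagged.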

[12] = Clearance in Sprague-Dawley rat at 2 mg/kg, iv; format: ADME, organism-based; parameters: dose 2 mg/kg, route intravenous; conditions: in vivo
Summary of the method: as §1

[13] = target: Cytochrome P450 2C9 (Homo sapiens, UniProt P11712); experiment: Inhibition of CYP2C9; format: ADME
[14] = target: RAF proto-oncogene serine/threonine-protein kinase (Homo sapiens) (UniProt P04049); experiment: Inhibition of c-Raf at 1.5 uM; values are per cent of control
[15] = tested on: Rattus norvegicus; experiment: Inhibition of LPS-induced TNFalpha production in Lewis rat at 0.3 mg/kg, po administered 60 mins prior to LPS challenge measured after 90 mins by ELISA
[16] = Oral bioavailability in Sprague-Dawley rat at 2 mg/kg; format: ADME, organism-based; conditions: in vivo
Summary of the method: as §1

[17] = Ratio of drug level in brain to plasma in Lewis rat; format: ADME; conditions: read-out: BPR
[18] = tested on: Blood; experiment: Inhibition of TNF-alpha-stimulated IL8 production in human whole blood incubated for 1 hr before TNFalpha challenge measured after 16 to 18 hrs; format: functional, tissue-based
Summary of the method: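 Human whole blood diluted to 50% and stimulated with TNFα, with IL-8 secretion as read-out. IC50 is the mean of at least three independent dose–response curves, or of two where flagged.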

[19] = Solubility in phosphate buffered saline; format: physicochemical
[20] = Solubility in 0.01N HCl; format: physicochemical
[21] = organism: Rattus norvegicus; experiment: Plasma concentration in Lewis rat at ED50; format: ADME, organism-based; conditions: in vivo
[22] = tested on: Rattus norvegicus; experiment: Inhibition of LPS-induced TNFalpha production in Lewis rat at 0.03 mg/kg, po administered 60 mins prior to LPS challenge measured after 90 mins by ELISA
[23] = target: Mitogen-activated protein kinase 14 (Homo sapiens, UniProt Q16539); experiment: Inhibition of human recombinant p38alpha assessed as phosphorylation of ATF2 by scintillation proximity assay
Mitogen-activated protein kinase 14, sequence (Q16539 whole entry): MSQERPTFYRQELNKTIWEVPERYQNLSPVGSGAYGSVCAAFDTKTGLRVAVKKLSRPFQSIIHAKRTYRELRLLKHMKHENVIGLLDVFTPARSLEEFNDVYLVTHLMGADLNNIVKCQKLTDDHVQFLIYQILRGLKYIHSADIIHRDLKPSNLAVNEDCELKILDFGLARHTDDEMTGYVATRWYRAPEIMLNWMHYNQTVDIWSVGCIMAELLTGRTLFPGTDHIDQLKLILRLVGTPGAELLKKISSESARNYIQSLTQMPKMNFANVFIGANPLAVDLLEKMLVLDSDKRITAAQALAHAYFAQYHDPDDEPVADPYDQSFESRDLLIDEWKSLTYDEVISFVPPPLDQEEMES

Cytochrome P450 2C9, sequence (P11712 whole entry): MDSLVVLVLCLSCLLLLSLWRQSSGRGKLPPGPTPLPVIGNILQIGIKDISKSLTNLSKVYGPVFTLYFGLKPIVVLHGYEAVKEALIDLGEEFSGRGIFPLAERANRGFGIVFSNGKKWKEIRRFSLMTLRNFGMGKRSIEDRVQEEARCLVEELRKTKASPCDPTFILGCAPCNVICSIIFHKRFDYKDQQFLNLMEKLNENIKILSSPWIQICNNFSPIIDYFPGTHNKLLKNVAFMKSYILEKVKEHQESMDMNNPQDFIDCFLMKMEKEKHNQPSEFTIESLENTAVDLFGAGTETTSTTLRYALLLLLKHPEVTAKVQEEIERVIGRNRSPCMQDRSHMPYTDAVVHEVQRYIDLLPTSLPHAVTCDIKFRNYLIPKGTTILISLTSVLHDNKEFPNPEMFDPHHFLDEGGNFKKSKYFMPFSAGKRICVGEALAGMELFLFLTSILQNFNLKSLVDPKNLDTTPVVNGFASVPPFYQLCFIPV
Cytochrome P450 2C19, sequence (P33261 whole entry): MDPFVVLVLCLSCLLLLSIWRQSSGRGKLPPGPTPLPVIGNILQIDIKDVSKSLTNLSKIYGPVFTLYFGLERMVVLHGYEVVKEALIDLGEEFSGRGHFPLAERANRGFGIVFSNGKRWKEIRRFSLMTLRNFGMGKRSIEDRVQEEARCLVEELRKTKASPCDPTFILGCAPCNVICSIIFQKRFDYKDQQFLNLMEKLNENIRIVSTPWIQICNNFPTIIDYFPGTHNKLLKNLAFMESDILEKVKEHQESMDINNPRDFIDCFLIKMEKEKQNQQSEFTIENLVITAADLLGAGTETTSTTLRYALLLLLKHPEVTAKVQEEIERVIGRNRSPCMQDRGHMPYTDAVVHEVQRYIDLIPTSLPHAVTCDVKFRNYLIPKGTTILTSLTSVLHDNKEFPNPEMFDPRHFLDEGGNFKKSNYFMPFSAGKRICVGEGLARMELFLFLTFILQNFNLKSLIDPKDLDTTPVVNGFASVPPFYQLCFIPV
Cytochrome P450 2D6, sequence (P10635 whole entry): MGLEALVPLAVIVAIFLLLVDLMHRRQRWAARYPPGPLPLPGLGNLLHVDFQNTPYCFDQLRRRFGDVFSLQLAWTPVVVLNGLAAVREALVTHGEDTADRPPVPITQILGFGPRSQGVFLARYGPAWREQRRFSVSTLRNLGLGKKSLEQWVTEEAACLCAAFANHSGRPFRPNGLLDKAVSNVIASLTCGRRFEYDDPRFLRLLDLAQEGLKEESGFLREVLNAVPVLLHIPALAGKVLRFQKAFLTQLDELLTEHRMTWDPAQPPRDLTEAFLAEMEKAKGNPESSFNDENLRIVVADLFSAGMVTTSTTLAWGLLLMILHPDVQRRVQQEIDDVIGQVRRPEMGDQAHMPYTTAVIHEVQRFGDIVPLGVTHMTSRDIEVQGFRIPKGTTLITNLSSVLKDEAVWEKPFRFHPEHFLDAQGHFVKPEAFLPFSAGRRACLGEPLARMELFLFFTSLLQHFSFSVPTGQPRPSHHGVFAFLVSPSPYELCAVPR
RAF proto-oncogene serine/threonine-protein kinase (Homo sapiens), sequence (P04049 whole entry): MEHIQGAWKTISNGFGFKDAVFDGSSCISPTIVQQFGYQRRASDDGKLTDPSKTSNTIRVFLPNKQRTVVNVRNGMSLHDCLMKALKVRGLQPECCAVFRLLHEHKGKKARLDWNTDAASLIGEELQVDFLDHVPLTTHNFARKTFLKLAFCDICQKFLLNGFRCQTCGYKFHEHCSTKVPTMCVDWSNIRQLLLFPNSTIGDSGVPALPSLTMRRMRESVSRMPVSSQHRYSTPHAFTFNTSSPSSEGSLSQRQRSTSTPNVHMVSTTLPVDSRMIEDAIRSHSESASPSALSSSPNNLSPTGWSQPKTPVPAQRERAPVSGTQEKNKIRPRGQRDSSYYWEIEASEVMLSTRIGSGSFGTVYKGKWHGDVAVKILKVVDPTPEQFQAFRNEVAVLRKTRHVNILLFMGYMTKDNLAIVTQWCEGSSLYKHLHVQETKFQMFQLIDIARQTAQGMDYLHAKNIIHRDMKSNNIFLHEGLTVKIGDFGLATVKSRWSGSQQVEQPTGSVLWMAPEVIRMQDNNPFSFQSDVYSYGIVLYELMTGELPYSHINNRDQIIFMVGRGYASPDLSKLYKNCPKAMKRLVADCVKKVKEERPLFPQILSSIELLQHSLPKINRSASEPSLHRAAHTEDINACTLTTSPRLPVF

Structure (SMILES): Cn1c(=O)cc(Nc2cc(C(=O)NC3CC3)ccc2Cl)c2cnn(-c3ccc(F)cc3F)c21
- inhibition in vivo at 0.01 mg/kg [1]: 21.6%
- half-life [2]: 3.8 h
- ED50 [3]: 0.05 mg/kg
- AUC(0-inf) [4]: 4610 ng·h/mL
- IC50 [5]: 22700 nM
- solubility [6]: 81.7 µg/mL (≈ 174 µM)
- inhibition in vivo at 0.1 mg/kg [7]: 83.9%
- fraction unbound [8]: 0.02
- IC50 [9]: 16000 nM
- Vd [10]: 1.2 L/kg
- IC50 [11]: 0.44 nM
- clearance [12]: 6.17 mL/min/kg
- IC50 [13]: 8400 nM
- residual activity [14]: 75%
- inhibition in vivo at 0.3 mg/kg [15]: 98.4%
- bioavailability [16]: 81%
- Kp [17]: 0.06
- IC50 [18]: 1.1 nM
- solubility [19]: 60.6 µg/mL (≈ 129 µM)
- solubility [20]: 67.1 µg/mL (≈ 143 µM)
- Cp [21]: 0.9 ng/mL
- inhibition in vivo at 0.03 mg/kg [22]: 22.6%

Structure (SMILES): Cc1ccc(C(=O)O)cc1Nc1cc(=O)n(C)c2c1cnn2-c1ccc(F)cc1F
- IC50 [23]: > 1000 nM
- IC50 [11]: > 2500 nM
- IC50 [18]: > 2500 nM

Structure (SMILES): Cc1ccc(C(=O)NC2CC2)cc1Oc1cc(=O)n(C)c2c1cnn2-c1ccc(F)cc1F
- solubility [6]: 12.2 µg/mL (≈ 27.1 µM)
- IC50 [23]: 7.8 nM
- IC50 [11]: 3.5 nM
- IC50 [18]: 16 nM
- solubility [19]: 5.3 µg/mL (≈ 11.8 µM)
- solubility [20]: 5.7 µg/mL (≈ 12.7 µM)

Structure (SMILES): Cc1ccc(C(=O)NC2CC2)cc1Nc1cc(=O)n(C)c2c1cnn2-c1c(F)cccc1F
- half-life [2]: 2.8 h
- AUC(0-inf) [4]: 273 ng·h/mL
- IC50 [23]: 1.9 nM
- Vd [10]: 1.2 L/kg
- IC50 [11]: 0.87 nM
- clearance [12]: 14.7 mL/min/kg
- bioavailability [16]: 12%
- IC50 [18]: 1.3 nM

Structure (SMILES): Cn1c(=O)cc(Nc2cc(C(=O)NC3CC3)ccc2F)c2cnn(-c3c(F)cccc3F)c21
- IC50 [23]: 1.9 nM
- IC50 [11]: 3.2 nM
- IC50 [18]: 8.2 nM

Structure (SMILES): Cc1ccc(C(N)=O)cc1Nc1cc(=O)n(C)c2c1cnn2-c1cc(F)ccc1F
- IC50 [23]: 3.7 nM
- IC50 [11]: 7.5 nM
- IC50 [18]: 7.1 nM

Structure (SMILES): Cc1ccc(C(=O)NC2CC2)cc1Nc1cc(=O)n(C)c2c1cnn2-c1cccc(F)c1
- IC50 [23]: 3.3 nM
- IC50 [11]: 1.3 nM
- IC50 [18]: 1.7 nM

Structure (SMILES): Cn1c(=O)cc(NC2CCOCC2)c2cnn(-c3cccc(F)c3)c21
- IC50 [23]: > 1000 nM
- IC50 [11]: > 2500 nM
- IC50 [18]: > 2500 nM

Structure (SMILES): Cc1ccc(C(=O)NC(C)(C)C)cc1Nc1cc(=O)n(C)c2c1cnn2-c1ccc(F)cc1F
- IC50 [23]: 269 nM
- IC50 [11]: 65 nM
- IC50 [18]: 204 nM

Structure (SMILES): Cc1ccc(C(=O)NC2CC2)cc1Nc1cc(=O)n(C)c2c1cnn2-c1ccc(F)cc1F
- IC50 [11]: 1 nM
- IC50 [18]: 2.4 nM

Structure (SMILES): CCn1c(=O)cc(Nc2cc(C(=O)NC3CC3)ccc2C)c2cnn(-c3ccc(F)cc3)c21
- IC50 [23]: 4 nM
- IC50 [11]: 1.1 nM
- IC50 [18]: 1.9 nM

Structure (SMILES): Cc1ccc(C(N)=O)cc1Nc1cc(=O)n(C)c2c1cnn2-c1ccc(F)cc1F
- IC50 [23]: 2.6 nM
- IC50 [11]: 1.9 nM
- IC50 [18]: 3.4 nM

Structure (SMILES): Cn1c(=O)cc(Nc2cc(C(=O)NC3CC3)ccc2F)c2cnn(-c3ccc(F)cc3F)c21
- IC50 [23]: 13 nM
- IC50 [11]: 6.7 nM
- IC50 [18]: 19 nM

Source: ChEMBL document CHEMBL1153060, “Part 1: Structure-Activity Relationship (SAR) investigations of fused pyrazoles as potent, selective and orally available inhibitors of p38alpha mitogen-activated protein kinase” (Bioorg Med Chem Lett, 2009)
